Laboratory results as given in article PMC2907921 (Cancer cell, 2010).

Experiments:
[1] = test system: COX; details: ref Haanen, 2001; cited from earlier work
[2] = test system: RXRα/Δ80 tumor; assay: RXRα/Δ80 tumor growth in nude mice; type: in vivo, Nude mice (BALB/c); details: 60 mg/kg intraperitoneally, two weeks
[3] = test system: HeLa/RXRα/1–134 and RXRα/Δ80 cells; assay: Colony formation; type: cell-based; details: 25 μM
Summary of the method: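 Clonogenic survival of HeLa stably expressing RXRα/1–134, and of SW480 or HCT116 stably expressing GFP-RXRα/Δ80. Cells were grown in 6-well plates for 5 days, then exposed to 25 μM test compound in 0.5% serum medium for 3 days. Colonies were fixed with 4% paraformaldehyde and stained with 0.1% crystal violet.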

[4] = target: T1, RXRα LBD (Homo sapiens, UniProt P19793); assay: Competition ligand-binding assay with [3H]9-cis-RA; details: Sulindac analogs
T1 sequence (P19793 227-458 limits assumed): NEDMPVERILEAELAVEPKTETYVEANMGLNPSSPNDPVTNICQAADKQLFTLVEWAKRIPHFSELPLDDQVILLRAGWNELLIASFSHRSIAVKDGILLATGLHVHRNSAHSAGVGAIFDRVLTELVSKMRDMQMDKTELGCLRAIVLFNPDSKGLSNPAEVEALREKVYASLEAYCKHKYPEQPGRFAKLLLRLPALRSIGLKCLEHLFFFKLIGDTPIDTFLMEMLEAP
Summary of the method: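 Competitive binding: RXR ligand-binding domain incubated with [3H]-9-cis-RA, with or without unlabeled 9-cis-RA or test compound. Bound radioligand was quantified by liquid scintillation counting.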

[5] = test system: COX-1 and COX-2; assay: COX Fluorescent Activity Assay; type: biochemical
[6] = test system: AKT activation; assay: AKT activation by immunoblotting; type: cell-based; details: 50 μM
Summary of the method: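 Immunoblot for Ser473-phospho-AKT. Cells were serum-starved overnight and exposed to 100 μM test compound for 1 hr. In TNFα arms, cells were pretreated with compound (100 μM in A549, 50 μM in PC3) for 1 hr and then given TNFα 10 ng/ml for 30 min. Some cells were transfected with RXRα, RARγ or control siRNA for 48 hr beforehand. Compound was dissolved in DMSO.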

[7] = target: T2, tRXRα/p85α interaction (Homo sapiens, UniProt P19793); assay: tRXRα/p85α interaction by co-immunoprecipitation; type: cell-based; details: A549 cells, 50 μM, absence or presence of TNFα
T2 sequence (P19793 81-462 limits assumed): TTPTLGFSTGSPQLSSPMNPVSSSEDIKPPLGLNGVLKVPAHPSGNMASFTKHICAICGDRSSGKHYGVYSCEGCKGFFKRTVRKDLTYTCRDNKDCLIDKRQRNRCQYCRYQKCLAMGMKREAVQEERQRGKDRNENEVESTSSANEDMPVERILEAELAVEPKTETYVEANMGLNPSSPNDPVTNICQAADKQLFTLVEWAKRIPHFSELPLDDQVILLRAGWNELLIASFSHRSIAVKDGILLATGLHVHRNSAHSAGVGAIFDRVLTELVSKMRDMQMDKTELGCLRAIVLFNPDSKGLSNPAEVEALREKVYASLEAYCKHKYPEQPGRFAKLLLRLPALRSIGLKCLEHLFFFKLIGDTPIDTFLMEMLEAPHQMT
Summary of the method: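 Two co-immunoprecipitation set-ups in A549 cells. (a) Endogenous protein: cells received TNFα 10 ng/ml and/or 100 μM test compound for 30 min, then were immunoprecipitated with the C-terminal ΔN197 RXRα antibody and blotted for p85α. (b) Transfected Flag-p85α and Myc-RXRα/Δ80: cells were pretreated with 50 μM compound for 1 hr, then given TNFα for 30 min, and immunoprecipitated with anti-Flag.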

[8] = test system: prostaglandin E2 (PGE2) production, A549 cells; assay: Prostaglandin E2 production; type: cell-based
Summary of the method: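 A549 cells were stimulated with TNFα 10 ng/ml for 24 hr, then exposed to test compound for 30 min. PGE2 was measured by enzyme immunoassay kit and expressed as the ratio of PGE2 with compound to PGE2 with vehicle.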

[9] = test system: cancer cell lines (HepG2, ZR-75-1); assay: PARP cleavage and caspase-8 activation by immunoblotting; type: cell-based
Summary of the method: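 Immunoblot for PARP cleavage and cleaved caspase-8 (p43/p41). ZR-75-1 cells were exposed to TNFα and/or test compound (50 or 75 μM) for 6 hr. HepG2 cells in 1% FBS medium received TNFα 10 ng/ml and/or 75 μM compound for 4 hr. Some cells were pretreated with 1 μM SR11237 for 1 hr.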

Row | SMILES | COX-inhibiting activity [1] | Inhibition of RXRα/Δ80 tumor growth, compared with Sulindac [2] | Colony formation [3] | RXRα-binding activity [4] | Inhibition of COX activities [5] | Inhibition of RA- and TNFα-induced AKT activation, compared with Sulindac [6] | Interaction of RXRα/Δ80 with p85α, compared with Sulindac [7] | Inhibition of constitutive and TNFα or IL-1β-induced PGE2 production [8] | PARP cleavage with TNFα, compared with Sulindac ([9]; ZR-75-1 cells, K-80003 50 μM, Sulindac 75 μM, 6 hr) | PARP cleavage and caspase-8 activation, with TNFα ([9]; various cancer cell lines)
1 | CC1=C(CC(=O)O)c2cc(F)ccc2/C1=C/c1ccc([S+](C)[O-])cc1 (centres unmarked) [sulindac sulfoxide] | no COX-inhibiting activity | – | – | – | – | – | – | – | – | –
2 | CC1=C(CC(=O)O)c2cc(F)ccc2/C1=C\c1ccc(S(C)(=O)=O)cc1 [sulindac sulfone] | no COX-inhibiting activity | – | – | – | – | – | – | – | – | –
3 | CC1=C(CC(=O)O)c2cc(F)ccc2/C1=C\c1ccc(C(C)C)cc1 [K-80003] | – | much more potent inhibitory effect than Sulindac | almost completely suppressed | most potent | no detectable inhibition | much more effective than Sulindac | more potently inhibited | failed to inhibit | more effective than Sulindac | synergistically induced PARP cleavage and caspase-8 activation
